≈ marks a conversion by molar mass, not a printed value.
What follows are compounds tested on Rhizoctonia solani (assay: Fungicidal activity against Rhizoctonia solani by mycelium growth rate test).
Assay type: functional, organism-based

Compound	EC50 [µg/mL]
O=C1CCCCCCCCCC/C(=N/OCc2cccnc2)CCN1	56.4 (≈ 163 µM)
O=C1CCCCCCCCCC/C(=N\OCc2ccccc2)CCN1	7.24 (≈ 21 µM)
O=C1CCCCCCCCCC/C(=N/OCc2ccc(Cl)cc2Cl)CCN1	100 (≈ 242 µM)
O=C1CCCCCCCCCC/C(=N/OCc2ccc([N+](=O)[O-])cc2)CCN1	49.3 (≈ 127 µM)
O=C1CCCCCCCCCC/C(=N\OCc2c(F)cccc2Cl)CCCN1	6.21 (≈ 15.1 µM)
O=C1CCCCCCCCCC/C(=N/OCc2ccc(F)cc2)CCN1	74.9 (≈ 207 µM)
O=C1CCCCCCCCCC/C(=N\OCc2ccc(Cl)cc2Cl)CCN1	106 (≈ 256 µM)
O=C1CCCCCCCCCC/C(=N/OCc2ccccc2)CCN1	18.1 (≈ 52.7 µM)
CO/N=C1/CCCCCCCCCCC(=O)NCC1	51.3 (≈ 191 µM)
C=CCO/N=C1/CCCCCCCCCCC(=O)NCCC1	45.6 (≈ 148 µM)
CO/N=C1\CCCCCCCCCCC(=O)NCC1	55.8 (≈ 208 µM)
C=CCON=C1CCCCCCCCCCC(=O)OCCC1	12.8 (≈ 41.2 µM)
CCCCCCCO/N=C1\CCCCCCCCCCC(=O)NCCC1	27.9 (≈ 76.1 µM)
O=C1CCCCCCCCCC/C(=N\OCc2ccccc2)CCCN1	8.28 (≈ 23.1 µM)
O=C1CCCCCCCCCC/C(=N\OCc2c(F)cccc2Cl)CCN1	43 (≈ 108 µM)
O=C1CCCCCCCCCC/C(=N/OCc2ccccc2)CCCN1	5.84 (≈ 16.3 µM)
O=C1CCCCCCCCCC/C(=N\OCc2ccc(Cl)cc2)CCCN1	164 (≈ 418 µM)
CCCON=C1CCCCCCCCCCC(=O)OCCC1	8.08 (≈ 25.9 µM)
CCO/N=C1\CCCCCCCCCCC(=O)NCCC1	22.7 (≈ 76.7 µM)
C=CCO/N=C1\CCCCCCCCCCC(=O)NCCC1	15.9 (≈ 51.6 µM)

Compound	EC50 [µg/mL]
CCCCO/N=C1/CCCCCCCCCCC(=O)NCCC1	3.97 (≈ 12.2 µM)
O=C1CCCCCCCCCC/C(=N/OCc2ccc(Cl)cc2)CCN1	97.2 (≈ 257 µM)
O=C1CCCCCCCCCCC(=NOCc2ccc(Cl)cc2)CCCO1	19.6 (≈ 49.8 µM)
CCCCCCCON=C1CCCCCCCCCCC(=O)OCCC1	9.68 (≈ 26.3 µM)
Cc1ccc(CO/N=C2\CCCCCCCCCCC(=O)NCC2)cc1	50.5 (≈ 141 µM)
CC(C)CO/N=C1\CCCCCCCCCCC(=O)NCC1	30.4 (≈ 97.8 µM)
CCCCO/N=C1/CCCCCCCCCCC(=O)NCC1	55.1 (≈ 177 µM)
O=C1CCCCCCCCCC/C(=N\OCc2ccc(Cl)cc2)CCN1	84.8 (≈ 224 µM)
CCCO/N=C1\CCCCCCCCCCC(=O)NCCC1	3.62 (≈ 11.7 µM)
CCCO/N=C1\CCCCCCCCCCC(=O)NCC1	9.11 (≈ 30.7 µM)
C=CCO/N=C1\CCCCCCCCCCC(=O)NCC1	21.8 (≈ 73.9 µM)
CC(C)CO/N=C1/CCCCCCCCCCC(=O)NCC1	48.4 (≈ 156 µM)
COC(=O)Nc1nc2ccccc2[nH]1 [CARBENDAZIM]	1.54 (≈ 8.05 µM)
CCCCCCCCCCCCCCCCO/N=C1/CCCCCCCCCCC(=O)NCCC1	47.8 (≈ 96.9 µM)
O=C1CCCCCCCCCC/C(=N\OCc2cccnc2)CCN1	52.5 (≈ 152 µM)
O=C1CCCCCCCCCC/C(=N/OCc2c(F)cccc2Cl)CCN1	1730 (≈ 4370 µM)
O=C1CCCCCCCCCC/C(=N/OCc2c(F)cccc2Cl)CCCN1	2.34 (≈ 5.69 µM)
CCCCCCCO/N=C1/CCCCCCCCCCC(=O)NCC1	209 (≈ 594 µM)
CCCCCCCCCCCCCCO/N=C1\CCCCCCCCCCC(=O)NCC1	69.1 (≈ 153 µM)
O=C1CCCCCCCCCC/C(=N\OCc2ccc(F)cc2)CCN1	12.1 (≈ 33.3 µM)

Compound	EC50 [µg/mL]
CCCCCCCCCCCCCCO/N=C1/CCCCCCCCCCC(=O)NCC1	101 (≈ 224 µM)
CCCCO/N=C1\CCCCCCCCCCC(=O)NCC1	7.21 (≈ 23.2 µM)
CCCCCCCCCCCCCCCCO/N=C1/CCCCCCCCCCC(=O)NCC1	135 (≈ 282 µM)
Cc1ccc(CO/N=C2/CCCCCCCCCCC(=O)NCC2)cc1	111 (≈ 310 µM)
CCCCO/N=C1\CCCCCCCCCCC(=O)NCCC1	2.34 (≈ 7.21 µM)
CCCO/N=C1/CCCCCCCCCCC(=O)NCC1	22.1 (≈ 74.5 µM)
CCCCCCCO/N=C1\CCCCCCCCCCC(=O)NCC1	50.3 (≈ 143 µM)
CCCCCCCCCCCCCCCCON=C1CCCCCCCCCCC(=O)OCCC1	40.4 (≈ 81.8 µM)
O=C1CCCCCCCCCCC(=NOCc2ccccc2)CCCO1	45.1 (≈ 126 µM)
CCO/N=C1\CCCCCCCCCCC(=O)NCC1	25.8 (≈ 91.5 µM)
O=C1CCCCCCCCCCC(=NOCc2c(F)cccc2Cl)CCCO1	51.3 (≈ 124 µM)
CCCCCCCO/N=C1/CCCCCCCCCCC(=O)NCCC1	19.2 (≈ 52.5 µM)
CCCCCCCCCCCCCCCCO/N=C1\CCCCCCCCCCC(=O)NCC1	127 (≈ 266 µM)
O=C1CCCCCCCCCC/C(=N\OCc2ccc([N+](=O)[O-])cc2)CCN1	166 (≈ 427 µM)
CCCCON=C1CCCCCCCCCCC(=O)OCCC1	13.4 (≈ 41 µM)
C=CCO/N=C1/CCCCCCCCCCC(=O)NCC1	44 (≈ 150 µM)
CCCCCCCCCCCCCCCCO/N=C1\CCCCCCCCCCC(=O)NCCC1	51.5 (≈ 104 µM)
CCCO/N=C1/CCCCCCCCCCC(=O)NCCC1	13.1 (≈ 42.3 µM)
O=C1CCCCCCCCCC/C(=N/OCc2ccc(Cl)cc2)CCCN1	68.4 (≈ 174 µM)

These compounds were tested on Phytophthora capsici (assay: Fungicidal activity against Phytophthora capsici assessed as growth inhibition).
Assay type: functional, organism-based

Compound	EC50 [µg/mL]
CCCON=C1CCCCCCCCCCC(=O)NCCC1	57.8 (≈ 186 µM)

The compounds below were run on Fulvia fulva (assay: Fungicidal activity against Passalora fulva Cooke (tomato leaf mold fungi) assessed as growth inhibition).
Assay type: functional, organism-based

Compound	EC50 [µg/mL]
CCCON=C1CCCCCCCCCCC(=O)NCCC1	53.1 (≈ 171 µM)

Each compound was assayed on Alternaria solani (assay: Fungicidal activity against Alternaria solani assessed as growth inhibition).
Assay type: functional, organism-based

Compound	EC50 [µg/mL]
CCCON=C1CCCCCCCCCCC(=O)NCCC1	44.2 (≈ 142 µM)

Each compound was assayed on Pythium aphanidermatum (assay: Fungicidal activity against Pythium aphanidermatum assessed as growth inhibition).
Assay type: functional, organism-based

Compound	EC50 [µg/mL]
CCCON=C1CCCCCCCCCCC(=O)NCCC1	33.3 (≈ 107 µM)

The compounds below were run on Fusarium oxysporum f. sp. vasinfectum (assay: Fungicidal activity against cotton Fusarium oxysporum f. sp. vasinfectum (fusarium wilt fungi) assessed as growth inhibition).
Assay type: functional, organism-based

Compound	EC50 [µg/mL]
CCCON=C1CCCCCCCCCCC(=O)NCCC1	29 (≈ 93.4 µM)

Each compound was assayed on Colletotrichum lagenaria (assay: Fungicidal activity against Colletotrichum lagenaria assessed as growth inhibition).
Assay type: functional, organism-based

Compound	EC50 [µg/mL]
CCCON=C1CCCCCCCCCCC(=O)NCCC1	23.9 (≈ 77 µM)

Each compound was assayed on Rhizoctonia solani (assay: Fungicidal activity against Rhizoctonia solani assessed as growth inhibition).
Assay type: functional, organism-based
In short: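 Mycelium growth rate test on Rhizoctonia solani Kühn. Inhibition rate was measured at 100, 50, 25, 12.5 and 6.25 µg/mL. EC50 was estimated by logistic analysis. A commercial fungicide reference was run under the same conditions.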

Compound	EC50 [µg/mL]
CCCON=C1CCCCCCCCCCC(=O)NCCC1	4.6 (≈ 14.8 µM)

These compounds were tested on Verticillium albo-atrum (assay: Fungicidal activity against Vercicillium albo-atrum assessed as growth inhibition).
Assay type: functional, organism-based

Compound	EC50 [µg/mL]
CCCON=C1CCCCCCCCCCC(=O)NCCC1	19.3 (≈ 62.2 µM)

These compounds were tested on Botryosphaeria berengeriana (assay: Fungicidal activity against Botryosphaeria berengeriana Nose (apple ring spot fungi) assessed as growth inhibition).
Assay type: functional, organism-based

Compound	EC50 [µg/mL]
CCCON=C1CCCCCCCCCCC(=O)NCCC1	13.8 (≈ 44.4 µM)

The compounds below were run on Phomopsis asparagi (assay: Fungicidal activity against Phomopsis asparagi assessed as growth inhibition).
Assay type: functional, organism-based

Compound	EC50 [µg/mL]
CCCON=C1CCCCCCCCCCC(=O)NCCC1	12 (≈ 38.6 µM)

These compounds were tested on Botrytis cinerea (assay: Fungicidal activity against Botryotinia fuckeliana assessed as growth inhibition).
Assay type: functional, organism-based

Compound	EC50 [µg/mL]
CCCON=C1CCCCCCCCCCC(=O)NCCC1	8.6 (≈ 27.7 µM)

The compounds below were run on Phyllosticta (assay: Fungicidal activity against Phyllospicpa physaleos Sacc (tomato southern blight fungi) assessed as growth inhibition).
Assay type: functional, organism-based

Compound	EC50 [µg/mL]
CCCON=C1CCCCCCCCCCC(=O)NCCC1	1.9 (≈ 6.12 µM)

What follows are compounds tested on Alternaria kikuchiana (assay: Fungicidal activity against Alternaria kikuchiana (pear black spot fungi) assessed as growth inhibition).
Assay type: functional, organism-based

Compound	EC50 [µg/mL]
CCCON=C1CCCCCCCCCCC(=O)NCCC1	1.2 (≈ 3.86 µM)

Reference: ChEMBL document CHEMBL3045435, “Synthesis and fungicidal activity of macrolactams and macrolactones with an oxime ether side chain” (J Agric Food Chem, 2007)
